Source: ChEMBL document CHEMBL1135500, “Highly antibacterial active aminoacyl penicillin conjugates with acylated bis-catecholate siderophores based on secondary diamino acids and related compounds” (2002)
Values after ≈ are worked out from the molar mass of the structure shown.

How the values were obtained:
Assay type in all cases: functional
Pseudomonas aeruginosa [1] = assay: In vitro antibacterial activity against ATCC 27853 strain of Pseudomonas aeruginosa
Procedure, shortened: (§1)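 MIC by microbroth dilution in Mueller-Hinton broth following NCCLS guidelines.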

Pseudomonas aeruginosa [2] = assay: In vitro antibacterial activity against SG 137 strain of Pseudomonas aeruginosa; procedure, shortened: as §1
Serratia marcescens = assay: In vitro antibacterial activity against SG 621 strain of Serratia marcescens; procedure, shortened: as §1
Escherichia coli = assay: In vitro antibacterial activity against ATCC 25922 strain of Escherichia coli; procedure, shortened: as §1
Klebsiella pneumoniae = assay: In vitro antibacterial activity against ATCC 100331 strain of Klebsiella pneumoniae; procedure, shortened: as §1
Staphylococcus aureus = assay: In vitro antibacterial activity against SG 511 strain of Staphylococcus aureus; procedure, shortened: as §1
[3] = test system: Stenotrophomonas maltophilia; assay: In vitro antibacterial activity against GN 12873 strain of Stenotrophomonas maltophilia; procedure, shortened: as §1

Compound	MIC (Pseudomonas aeruginosa [1]) [µg/mL]	MIC (Pseudomonas aeruginosa [2]) [µg/mL]	MIC (Serratia marcescens) [µg/mL]	MIC (Escherichia coli) [µg/mL]	MIC (Klebsiella pneumoniae) [µg/mL]	MIC (Staphylococcus aureus) [µg/mL]	MIC [3] [µg/mL]
COC(=O)Oc1cccc(C(=O)N(CCCCn2c(=O)oc3c(OC(=O)OC)cccc3c2=O)CC(=O)NC(C(=O)NC2C(=O)N3C2SC(C)(C)C3C(=O)O)c2ccccc2)c1OC(=O)OC (stereo not drawn)	0.156 (≈ 0.164 µM)	0.04 (≈ 0.0421 µM)	< 0.005	0.01 (≈ 0.0105 µM)	< 0.005	2.5 (≈ 2.63 µM)	0.04 (≈ 0.0421 µM)
CC(=O)Oc1cccc(C(=O)NCCCCN(CC(=O)NC(C(=O)NC2C(=O)N3C2SC(C)(C)C3C(=O)O)c2ccccc2)C(=O)c2cccc(OC(C)=O)c2OC(C)=O)c1OC(C)=O (stereo not drawn)	0.05 (≈ 0.0545 µM)	< 0.005	< 0.005	< 0.005	< 0.005	5 (≈ 5.45 µM)	0.005 (≈ 0.00545 µM)
COC(=O)Oc1cccc2c(=O)n(CC(=O)Nc3cc(NC(=O)Cn4c(=O)oc5c(OC(=O)OC)cccc5c4=O)cc(C(=O)NC(C(=O)NC4C(=O)N5C4SC(C)(C)C5C(=O)O)c4ccccc4)c3)c(=O)oc12 (stereo not drawn)	1.56 (≈ 1.5 µM)	0.05 (≈ 0.0482 µM)	12.5 (≈ 12 µM)	25 (≈ 24.1 µM)	1.56 (≈ 1.5 µM)	25 (≈ 24.1 µM)	3.12 (≈ 3.01 µM)
COC(=O)Oc1cc(Br)cc(C(=O)N(C)CCCN(CC(=O)NC(C(=O)NC2C(=O)N3C2SC(C)(C)C3C(=O)O)c2ccccc2)C(=O)c2cc(Br)cc(OC(=O)OC)c2OC(=O)OC)c1OC(=O)OC (stereo not drawn)	0.05 (≈ 0.0439 µM)	< 0.005	0.02 (≈ 0.0175 µM)	< 0.005	< 0.005	6.25 (≈ 5.48 µM)	0.02 (≈ 0.0175 µM)
CC1(C)S[C@@H]2[C@H](NC(=O)[C@H](NC(=O)N3CCNC3=O)c3ccccc3)C(=O)N2[C@H]1C(=O)O [AZLOCILLIN]	6.25 (≈ 13.5 µM)	6.25 (≈ 13.5 µM)	50 (≈ 108 µM)	6.25 (≈ 13.5 µM)	6.25 (≈ 13.5 µM)	0.4 (≈ 0.867 µM)	25 (≈ 54.2 µM)
COC(=O)Oc1cc(Cl)c(Cl)c(C(=O)N(C)CCCN(CC(=O)NC(C(=O)NC2C(=O)N3C2SC(C)(C)C3C(=O)O)c2ccccc2)C(=O)c2c(Cl)c(Cl)cc(OC(=O)OC)c2OC(=O)OC)c1OC(=O)OC (stereo not drawn)	0.1 (≈ 0.0893 µM)	0.05 (≈ 0.0447 µM)	0.05 (≈ 0.0447 µM)	0.02 (≈ 0.0179 µM)	< 0.005	3.12 (≈ 2.79 µM)	0.05 (≈ 0.0447 µM)
CC(=O)Oc1cccc(C(=O)NCCN(CC(=O)NC(C(=O)NC2C(=O)N3C2SC(C)(C)C3C(=O)O)c2ccccc2)C(=O)c2cccc(OC(C)=O)c2OC(C)=O)c1OC(C)=O (stereo not drawn)	0.78 (≈ 0.877 µM)	0.4 (≈ 0.449 µM)	0.78 (≈ 0.877 µM)	0.78 (≈ 0.877 µM)	0.1 (≈ 0.112 µM)	3.12 (≈ 3.51 µM)	0.78 (≈ 0.877 µM)
CC1(C)S[C@@H]2[C@H](NC(=O)[C@H](N)c3ccccc3)C(=O)N2[C@H]1C(=O)O [AMPICILLIN]	> 100	> 100	25 (≈ 71.5 µM)	6.25 (≈ 17.9 µM)	6.25 (≈ 17.9 µM)	0.4 (≈ 1.14 µM)	> 100
CC(=O)Oc1cccc(C(=O)NCCCCN(CC(=O)NC(C(=O)NC2C(=O)N3C2SC(C)(C)C3C(=O)O)c2ccc(O)cc2)C(=O)c2cccc(OC(C)=O)c2OC(C)=O)c1OC(C)=O (stereo not drawn)	0.16 (≈ 0.171 µM)	0.01 (≈ 0.0107 µM)	< 0.005	0.01 (≈ 0.0107 µM)	< 0.005	5 (≈ 5.35 µM)	0.005 (≈ 0.00535 µM)
COC(=O)Oc1cccc2c(=O)n(-c3cc(C(=O)NC(C(=O)NC4C(=O)N5C4SC(C)(C)C5C(=O)O)c4ccccc4)cc(-n4c(=O)oc5c(OC(=O)OC)cccc5c4=O)c3)c(=O)oc12 (stereo not drawn)	1.56 (≈ 1.69 µM)	0.2 (≈ 0.216 µM)	12.5 (≈ 13.5 µM)	25 (≈ 27.1 µM)	6.25 (≈ 6.77 µM)	25 (≈ 27.1 µM)	0.78 (≈ 0.844 µM)
COC(=O)Oc1cc(Cl)cc(C(=O)N(C)CCCN(CC(=O)NC(C(=O)NC2C(=O)N3C2SC(C)(C)C3C(=O)O)c2ccccc2)C(=O)c2cc(Cl)cc(OC(=O)OC)c2OC(=O)OC)c1OC(=O)OC (stereo not drawn)	0.1 (≈ 0.0952 µM)	< 0.005	0.02 (≈ 0.019 µM)	0.05 (≈ 0.0476 µM)	< 0.005	12.5 (≈ 11.9 µM)	0.02 (≈ 0.019 µM)
CC(=O)Oc1cccc(C(=O)N(C)CCCN(CC(=O)NC(C(=O)NC2C(=O)N3C2SC(C)(C)C3C(=O)O)c2ccccc2)C(=O)c2cccc(OC(C)=O)c2OC(C)=O)c1OC(C)=O (stereo not drawn)	0.08 (≈ 0.0872 µM)	0.005 (≈ 0.00545 µM)	0.05 (≈ 0.0545 µM)	0.02 (≈ 0.0218 µM)	< 0.005	3.12 (≈ 3.4 µM)	0.02 (≈ 0.0218 µM)
COC(=O)Oc1cccc2c(=O)n(CCC(=O)Nc3cc(NC(=O)CCn4c(=O)oc5c(OC(=O)OC)cccc5c4=O)cc(C(=O)NC(C(=O)NC4C(=O)N5C4SC(C)(C)C5C(=O)O)c4ccc(O)cc4)c3)c(=O)oc12 (stereo not drawn)	6.25 (≈ 5.78 µM)	6.25 (≈ 5.78 µM)	50 (≈ 46.2 µM)	6.25 (≈ 5.78 µM)	6.25 (≈ 5.78 µM)	0.4 (≈ 0.37 µM)	25 (≈ 23.1 µM)
CC(=O)Oc1cccc(C(=O)N(C)CCCN(Cc2ccccc2C(=O)NC(C(=O)NC2C(=O)N3C2SC(C)(C)C3C(=O)O)c2ccccc2)C(=O)c2cccc(OC(C)=O)c2OC(C)=O)c1OC(C)=O (stereo not drawn)	0.4 (≈ 0.402 µM)	0.04 (≈ 0.0402 µM)	0.24 (≈ 0.241 µM)	1.56 (≈ 1.57 µM)	0.2 (≈ 0.201 µM)	6.25 (≈ 6.29 µM)	< 0.05
COC(=O)Oc1cccc2c(=O)n(CCC(=O)Nc3cc(NC(=O)CCn4c(=O)oc5c(OC(=O)OC)cccc5c4=O)cc(C(=O)NC(C(=O)NC4C(=O)N5C4SC(C)(C)C5C(=O)O)c4ccccc4)c3)c(=O)oc12 (stereo not drawn)	0.2 (≈ 0.188 µM)	0.05 (≈ 0.0469 µM)	3.12 (≈ 2.93 µM)	6.25 (≈ 5.86 µM)	0.2 (≈ 0.188 µM)	6.25 (≈ 5.86 µM)	1.56 (≈ 1.46 µM)
COC(=O)Oc1cccc(C(=O)N(CCCn2c(=O)oc3c(OC(=O)OC)cccc3c2=O)C(C)CCC(=O)NC(C(=O)NC2C(=O)N3C2SC(C)(C)C3C(=O)O)c2ccccc2)c1OC(=O)OC (stereo not drawn)	3.12 (≈ 3.19 µM)	0.1 (≈ 0.102 µM)	0.1 (≈ 0.102 µM)	1.56 (≈ 1.6 µM)	0.2 (≈ 0.205 µM)	1.56 (≈ 1.6 µM)	0.4 (≈ 0.409 µM)
CC(=O)Oc1cccc(C(=O)Nc2cc(NC(=O)c3cccc(OC(C)=O)c3OC(C)=O)cc(C(=O)NC(C(=O)NC3C(=O)N4C3SC(C)(C)C4C(=O)O)c3ccccc3)c2)c1OC(C)=O (stereo not drawn)	3.12 (≈ 3.38 µM)	0.4 (≈ 0.433 µM)		100 (≈ 108 µM)	3.12 (≈ 3.38 µM)	25 (≈ 27.1 µM)	1.56 (≈ 1.69 µM)
CC(=O)Oc1ccc(C(=O)NCCCCN(CC(=O)NC(C(=O)NC2C(=O)N3C2SC(C)(C)C3C(=O)O)c2ccccc2)C(=O)c2ccc(OC(C)=O)c(OC(C)=O)c2)cc1OC(C)=O (stereo not drawn)	0.78 (≈ 0.85 µM)	0.2 (≈ 0.218 µM)	3.12 (≈ 3.4 µM)	0.78 (≈ 0.85 µM)	0.4 (≈ 0.436 µM)	0.78 (≈ 0.85 µM)	50 (≈ 54.5 µM)
COC(=O)Oc1cccc(C(=O)N(C)CCCN(CC(=O)NC(C(=O)NC2C(=O)N3C2SC(C)(C)C3C(=O)O)c2ccccc2)C(=O)c2cccc(OC(=O)OC)c2OC(=O)OC)c1OC(=O)OC (stereo not drawn)	0.31 (≈ 0.316 µM)	0.04 (≈ 0.0407 µM)	0.02 (≈ 0.0204 µM)	0.02 (≈ 0.0204 µM)	0.005 (≈ 0.00509 µM)	5 (≈ 5.09 µM)	0.08 (≈ 0.0815 µM)
CC(=O)Oc1cccc(C(=O)NCCCCN(Cc2ccc(OCC(=O)NC(C(=O)NC3C(=O)N4C3SC(C)(C)C4C(=O)O)c3ccccc3)cc2)C(=O)c2cccc(OC(C)=O)c2OC(C)=O)c1OC(C)=O (stereo not drawn)	6.25 (≈ 6.1 µM)	0.2 (≈ 0.195 µM)	6.25 (≈ 6.1 µM)	0.78 (≈ 0.762 µM)	< 0.05	1.56 (≈ 1.52 µM)	0.2 (≈ 0.195 µM)
CC(=O)Oc1cccc(C(=O)NCCCCN(Cc2ccccc2C(=O)NC(C(=O)NC2C(=O)N3C2SC(C)(C)C3C(=O)O)c2ccccc2)C(=O)c2cccc(OC(C)=O)c2OC(C)=O)c1OC(C)=O (stereo not drawn)	0.2 (≈ 0.201 µM)	0.1 (≈ 0.101 µM)	0.4 (≈ 0.402 µM)	0.4 (≈ 0.402 µM)	< 0.05	0.78 (≈ 0.785 µM)	< 0.05
C[C@@H](O)[C@H]1C(=O)N2C(C(=O)O)=C(S[C@@H]3CN[C@H](C(=O)N(C)C)C3)[C@H](C)[C@H]12 [MEROPENEM]	0.4 (≈ 1.04 µM)	0.2 (≈ 0.522 µM)	0.06 (≈ 0.156 µM)	0.04 (≈ 0.104 µM)	0.04 (≈ 0.104 µM)	0.1 (≈ 0.261 µM)	> 100
